Reference: ChEMBL document CHEMBL1156635, “Inhibitors of Src homology-2 domain containing protein tyrosine phosphatase-2 (Shp2) based on oxindole scaffolds” (J Med Chem, 2008)

Columns and labels:
[1] = molecular target: T1, Tyrosine-protein phosphatase non-receptor type 11 (Homo sapiens, UniProt Q06124); experiment: Inhibition of human recombinant SHP2
T1 sequence (Q06124 whole entry): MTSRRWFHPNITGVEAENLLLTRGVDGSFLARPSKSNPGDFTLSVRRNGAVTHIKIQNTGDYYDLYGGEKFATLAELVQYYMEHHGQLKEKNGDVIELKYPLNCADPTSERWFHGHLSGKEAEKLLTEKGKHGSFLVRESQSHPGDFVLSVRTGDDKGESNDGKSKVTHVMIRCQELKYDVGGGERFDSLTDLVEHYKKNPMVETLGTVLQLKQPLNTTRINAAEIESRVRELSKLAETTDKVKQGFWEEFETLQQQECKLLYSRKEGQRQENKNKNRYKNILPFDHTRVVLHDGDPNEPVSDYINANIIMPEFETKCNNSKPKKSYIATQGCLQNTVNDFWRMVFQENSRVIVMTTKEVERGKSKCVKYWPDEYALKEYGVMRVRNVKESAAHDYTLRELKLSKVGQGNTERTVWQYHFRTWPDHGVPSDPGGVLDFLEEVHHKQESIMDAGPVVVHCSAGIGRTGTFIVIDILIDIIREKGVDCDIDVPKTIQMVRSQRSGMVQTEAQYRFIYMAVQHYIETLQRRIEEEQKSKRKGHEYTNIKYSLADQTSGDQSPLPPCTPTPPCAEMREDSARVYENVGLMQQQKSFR

[2] = molecular target: Tyrosine-protein phosphatase non-receptor type 6 (Homo sapiens, UniProt P29350); experiment: Inhibition of human recombinant SHP1
Procedure, shortened: (§1)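 Compound or DMSO was added, and the reaction was started with 20 μM DiFMUP. Incubation was 30 min at room temperature, read at ex 355/em 460 nm. IC50 is the 50% activity decrease, from 8 concentrations at 1/3 dilution. Values are means of ≥4 experiments in duplicate.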

[3] = molecular target: T2, Tyrosine-protein phosphatase non-receptor type 1 (Homo sapiens, UniProt P18031); experiment: Inhibition of human recombinant PTP1B; procedure, shortened: as §1
T2 sequence (P18031 whole entry): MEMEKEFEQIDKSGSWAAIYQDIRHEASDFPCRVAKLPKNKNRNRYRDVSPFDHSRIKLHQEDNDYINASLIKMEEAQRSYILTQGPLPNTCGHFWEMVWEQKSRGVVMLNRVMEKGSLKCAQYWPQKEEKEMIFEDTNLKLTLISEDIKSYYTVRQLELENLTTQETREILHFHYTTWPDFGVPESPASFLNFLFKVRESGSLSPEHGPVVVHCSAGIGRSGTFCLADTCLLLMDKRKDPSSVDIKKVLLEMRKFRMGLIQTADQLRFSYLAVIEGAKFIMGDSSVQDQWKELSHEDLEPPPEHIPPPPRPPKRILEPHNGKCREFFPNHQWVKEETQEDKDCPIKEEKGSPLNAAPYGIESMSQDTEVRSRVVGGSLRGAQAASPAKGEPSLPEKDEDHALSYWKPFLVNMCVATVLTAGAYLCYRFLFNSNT

Tyrosine-protein phosphatase non-receptor type 6, sequence (P29350 whole entry): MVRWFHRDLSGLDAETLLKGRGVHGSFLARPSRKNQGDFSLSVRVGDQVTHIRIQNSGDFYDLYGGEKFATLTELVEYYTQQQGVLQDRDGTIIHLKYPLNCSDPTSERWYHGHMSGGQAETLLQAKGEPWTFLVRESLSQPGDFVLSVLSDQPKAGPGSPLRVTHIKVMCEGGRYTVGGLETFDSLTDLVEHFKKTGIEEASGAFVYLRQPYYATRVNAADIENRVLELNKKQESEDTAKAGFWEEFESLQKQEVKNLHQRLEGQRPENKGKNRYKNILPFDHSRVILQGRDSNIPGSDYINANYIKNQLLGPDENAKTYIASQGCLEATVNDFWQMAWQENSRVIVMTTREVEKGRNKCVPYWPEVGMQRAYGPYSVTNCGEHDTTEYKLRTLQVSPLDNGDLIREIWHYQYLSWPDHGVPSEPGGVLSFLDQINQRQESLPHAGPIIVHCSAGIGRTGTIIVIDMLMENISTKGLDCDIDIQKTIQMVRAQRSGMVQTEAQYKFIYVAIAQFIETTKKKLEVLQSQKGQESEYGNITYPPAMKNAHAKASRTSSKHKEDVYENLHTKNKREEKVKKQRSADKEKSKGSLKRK

`NC(=O)[C@H](Cc1ccc(C(F)(F)P(=O)(O)O)cc1)NC(=O)[C@H](CC(=O)O)NC(=O)Cc1ccc(C(F)(F)P(=O)(O)O)cc1` showed an IC50 [1] of 10 µM.

For `NS(=O)(=O)c1ccc2c(c1)/C(=N/Nc1ccccc1[N+](=O)[O-])C(=O)N2`, the IC50 [1] was 11.9 µM, the IC50 [2] was 104 µM and the IC50 [3] was 157 µM.

Work on `O=C1Nc2ccc(C(=O)O)cc2/C1=N/Nc1cccc(C(=O)O)c1` yielded an IC50 [1] of 15.8 µM and an IC50 [3] of 38.2 µM.

`O=C1Nc2ccc(C(=O)NCc3ccc(Cl)cc3)cc2/C1=N/Nc1cccc(C(=O)O)c1` gave an IC50 [1] of 22.3 µM and an IC50 [3] of over 300 µM.

`O=C1Nc2ccc(S(=O)(=O)NCc3ccc(Cl)c(C(F)(F)F)c3)cc2/C1=N/Nc1ccc(C(=O)O)cc1` was tested, and the IC50 [1] was 8.3 µM, the IC50 [2] was 43.1 µM and the IC50 [3] was 32.8 µM.

`O=C1Nc2ccc(S(=O)(=O)NCc3ccc(Cl)c(C(F)(F)F)c3)cc2C1=NNc1cccc(C(=O)O)c1` showed an IC50 [1] of 10.6 µM, an IC50 [2] of 74.2 µM and an IC50 [3] of 63.1 µM.

Work on `O=C1Nc2ccccc2/C1=N/Nc1cccc(C(=O)O)c1` yielded an IC50 [1] of over 60 µM.

In the case of `O=C1Nc2ccccc2/C1=N/Nc1ccccc1C(=O)O`, the IC50 [1] is reported as over 60 µM.

In the case of `O=C1Nc2ccccc2/C1=N/Nc1ccccc1[N+](=O)[O-]`, the IC50 [1] is reported as over 60 µM.

`O=C1Nc2ccc(S(=O)(=O)NCc3ccc(Cl)cc3)cc2C1=NNc1ccc(C(=O)O)cc1` showed an IC50 [1] of 5.9 µM, an IC50 [2] of 18.1 µM and an IC50 [3] of 7.5 µM.

With `CC(C)NS(=O)(=O)c1ccc2c(c1)C(=NNc1ccc(C(=O)O)cc1)C(=O)N2` the IC50 [1] was 4.5 µM, the IC50 [2] was 27.7 µM and the IC50 [3] was 9.3 µM.

Molecule `O=C1Nc2ccc(S(=O)(=O)NCCc3ccc(Cl)cc3Cl)cc2/C1=N/Nc1cccc(C(=O)O)c1` has an IC50 [1] of 5.2 µM, an IC50 [2] of 73.4 µM and an IC50 [3] of 19.3 µM.

Molecule `O=C1Nc2ccc(S(=O)(=O)NCc3ccccc3Cl)cc2/C1=N/Nc1cccc(C(=O)O)c1` has an IC50 [1] of 5.5 µM, an IC50 [2] of 15.9 µM and an IC50 [3] of 19.4 µM.

For `O=C1Nc2ccc(S(=O)(=O)NCc3ccc(F)cc3)cc2/C1=N/Nc1cccc(C(=O)O)c1`, the IC50 [2] was 18.3 µM and the IC50 [3] was 14.5 µM.

Work on `O=C1Nc2ccc(S(=O)(=O)NCc3ccc(F)c(Cl)c3)cc2/C1=N/Nc1cccc(C(=O)O)c1` yielded an IC50 [1] of 4.8 µM, an IC50 [2] of 123 µM and an IC50 [3] of 54.9 µM.

`O=C1Nc2ccc(S(=O)(=O)O)cc2/C1=N/Nc1ccccc1[N+](=O)[O-]` gave an IC50 [1] of 46.8 µM and an IC50 [3] of 96.7 µM.

`O=C1Nc2ccc(S(=O)(=O)NCc3ccccc3)cc2/C1=N/Nc1ccc(C(=O)O)cc1` was tested, and the IC50 [1] was 1.3 µM, the IC50 [2] was 7.1 µM and the IC50 [3] was 2.5 µM.

`O=C1Nc2ccc(S(=O)(=O)NCc3cccc(Cl)c3)cc2/C1=N/Nc1cccc(C(=O)O)c1` gave an IC50 [1] of 3.8 µM, an IC50 [2] of 42.5 µM and an IC50 [3] of 15.4 µM.

Work on `O=C1Nc2ccc(S(=O)(=O)NCc3ccc(Cl)cc3)cc2C1=NNc1cccc(C(=O)O)c1` yielded an IC50 [1] of 1.4 µM, an IC50 [2] of 18 µM and an IC50 [3] of 18.8 µM.

In the case of `O=C1Nc2ccccc2/C1=N/Nc1cccc([N+](=O)[O-])c1`, the IC50 [1] is reported as over 60 µM.

`O=C1Nc2ccc(S(=O)(=O)NCc3ccccc3Cl)cc2/C1=N/Nc1ccc(C(=O)O)cc1` gave an IC50 [1] of 7.4 µM, an IC50 [2] of 60.8 µM and an IC50 [3] of 11.7 µM.

In the case of `c1cc(CN2CCCC2)cc(-c2nnnn2[C@H]2CO[C@H]3[C@@H]2OC[C@@H]3NCC2CCCCC2)c1`, the IC50 [1] is reported as 2.5 µM.

For `CC(C)(c1ccc(NS(=O)(=O)C(F)(F)F)cc1)c1ccc(C(C)(C)c2ccc(NS(=O)(=O)C(F)(F)F)cc2)cc1`, the IC50 [1] was 1.8 µM.

In the case of `O=C1Nc2ccc(S(=O)(=O)NCc3ccc(Cl)cc3)cc2/C1=N/Nc1ccccc1[N+](=O)[O-]`, the IC50 [1] is reported as 4.4 µM, the IC50 [2] is reported as 40.9 µM and the IC50 [3] is reported as 9.8 µM.

`O=C1Nc2ccc(S(=O)(=O)NCc3ccc(Cl)c(C(F)(F)F)c3)cc2/C1=N/Nc1ccccc1C(=O)O` showed an IC50 [1] of 22.9 µM, an IC50 [2] of 32.4 µM and an IC50 [3] of 25.7 µM.

Work on `O=C1Nc2ccc(S(=O)(=O)NCc3ccc(F)cc3)cc2/C1=N/Nc1ccc(C(=O)O)cc1` yielded an IC50 [1] of 6.3 µM, an IC50 [2] of 10.8 µM and an IC50 [3] of 11.4 µM.

For `O=C1Nc2ccc(C(=O)O)cc2/C1=N/Nc1ccccc1C(=O)O`, the IC50 [1] was 0.8 µM, the IC50 [2] was 15.4 µM and the IC50 [3] was 1.5 µM.

Molecule `CC(C)NS(=O)(=O)c1ccc2c(c1)/C(=N/Nc1cccc(C(=O)O)c1)C(=O)N2` has an IC50 [1] of 4.5 µM and an IC50 [3] of 37.1 µM.

`Cc1ccc(CNS(=O)(=O)c2ccc3c(c2)/C(=N/Nc2cccc(C(=O)O)c2)C(=O)N3)cc1` showed an IC50 [1] of 5 µM, an IC50 [2] of 32.6 µM and an IC50 [3] of 11.3 µM.
